Measurements reported in ChEMBL document CHEMBL1208778, “Synthesis and anti-cancer activity of chalcone linked imidazolones” (2010).
Activity calls are given as the source filed them. The calls are words filed in the database; no cut-off is given here.

What was measured:
[1] = Growth inhibition of human RPMI8266 cells; assay type: functional
Outline: (§1)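 Five-dose testing was run within the NCI (Bethesda) in vitro Anticancer Screen Program on a panel of 53 human tumour cell lines from nine cancer types. Growth inhibition is reported as GI50.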

K562 = test: Growth inhibition of human K562 cells; assay type: functional; outline: as §1
A549 = test: Growth inhibition of human A549 cells; assay type: functional; outline: as §1
EKVX = test: Growth inhibition of human EKVX cells; assay type: functional; outline: as §1
HOP-62 = test: Growth inhibition of human HOP62 cells; assay type: functional; outline: as §1
HOP-92 = test: Growth inhibition of human HOP92 cells; assay type: functional; outline: as §1
NCI-H226 = test: Growth inhibition of human NCI-H226 cells; assay type: functional; outline: as §1
NCI-H23 = test: Growth inhibition of human NCI-H23 cells; assay type: functional; outline: as §1
NCI-H322M = test: Growth inhibition of human NCI-H322M cells; assay type: functional; outline: as §1
NCI-H460 = test: Growth inhibition of human NCI-H460 cells; assay type: functional; outline: as §1
NCI-H522 = test: Growth inhibition of human NCI-H522 cells; assay type: functional; outline: as §1
COLO 205 = test: Growth inhibition of human COLO205 cells; assay type: functional; outline: as §1
HCC 2998 = test: Growth inhibition of human HCC2998 cells; assay type: functional; outline: as §1
HCT-116 = test: Growth inhibition of human HCT116 cells; assay type: functional; outline: as §1
HCT-15 = test: Growth inhibition of human HCT15 cells; assay type: functional; outline: as §1
HT-29 = test: Growth inhibition of human HT-29 cells; assay type: functional; outline: as §1
KM12 = test: Growth inhibition of human KM12 cells; assay type: functional; outline: as §1
SW-620 = test: Growth inhibition of human SW620 cells; assay type: functional
Outline: (§2)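 Compounds that passed a preliminary screen were tested at five doses in the NCI (Bethesda) in vitro Anticancer Screen Program against a 53-line human tumour panel spanning leukemia, lung, colon, CNS, melanoma, ovarian, renal, prostate and breast. Growth inhibition is reported as GI50.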

SF-268 = test: Growth inhibition of human SF268 cells; assay type: functional; outline: as §1
SF-295 = test: Growth inhibition of human SF295 cells; assay type: functional; outline: as §1
SF-539 = test: Growth inhibition of human SF539 cells; assay type: functional; outline: as §1
SNB-19 = test: Growth inhibition of human SNB19 cells; assay type: functional; outline: as §2
SNB-75 = test: Growth inhibition of human SNB75 cells; assay type: functional; outline: as §2
U-251 = test: Growth inhibition of human U251 cells; assay type: functional; outline: as §2
A498 = test: Growth inhibition of human A498 cells; assay type: functional; outline: as §1
786-0 = test: Growth inhibition of human 786-0 cells; assay type: functional; outline: as §1
ACHN = test: Growth inhibition of human ACHN cells; assay type: functional; outline: as §1
CAKI-1 = test: Growth inhibition of human Caki1 cells; assay type: functional; outline: as §1
RXF 393 = test: Growth inhibition of human RXF393 cells; assay type: functional; outline: as §1
SN12C = test: Growth inhibition of human SN12C cells; assay type: functional; outline: as §2
TK-10 = test: Growth inhibition of human TK10 cells; assay type: functional; outline: as §2
UO-31 = test: Growth inhibition of human UO31 cells; assay type: functional; outline: as §2
PC-3 = test: Growth inhibition of human PC3 cells; assay type: functional; outline: as §1
OVCAR-3 = test: Growth inhibition of human OVCAR-3 cells; assay type: functional; outline: as §1
OVCAR-4 = test: Growth inhibition of human OVCAR4 cells; assay type: functional; outline: as §1
OVCAR-5 = test: Growth inhibition of human OVCAR5 cells; assay type: functional; outline: as §1
OVCAR-8 = test: Growth inhibition of human OVCAR8 cells; assay type: functional; outline: as §1
NCI/ADR-RES = test: Growth inhibition of human NCI/ADR-RES cells; assay type: functional; outline: as §1
SK-OV-3 = test: Growth inhibition of human SKOV3 cells; assay type: functional; outline: as §2
MCF7 [2] = test: Growth inhibition of human MCF7 cells; assay type: functional; outline: as §1
MDA-MB-231 = test: Growth inhibition of human MDA-MB-231 cells; assay type: functional; outline: as §1
[3] = Growth inhibition of human Hs 578T cells; assay type: functional; outline: as §1
BT-549 = test: Growth inhibition of human BT549 cells; assay type: functional; outline: as §1
T47D = test: Growth inhibition of human T47D cells; assay type: functional; outline: as §2
LOX IMVI = test: Growth inhibition of human LOXIMVI cells; assay type: functional; outline: as §1
Malme-3M = test: Growth inhibition of human MALME-3M cells; assay type: functional; outline: as §1
M14 = test: Growth inhibition of human M14 cells; assay type: functional; outline: as §1
MDA-MB-435 = test: Growth inhibition of human MDA-MB-435 cells; assay type: functional; outline: as §1
SK-MEL-2 = test: Growth inhibition of human SK-MEL-2 cells; assay type: functional; outline: as §1
SK-MEL-28 = test: Growth inhibition of human SK-MEL-28 cells; assay type: functional; outline: as §1
SK-MEL-5 = test: Growth inhibition of human SK-MEL-5 cells; assay type: functional; outline: as §1
UACC-257 = test: Growth inhibition of human UACC257 cells; assay type: functional; outline: as §2
UACC-62 = test: Growth inhibition of human UACC62 cells; assay type: functional; outline: as §2
MCF7 [4] = test: Cell cycle arrest in human MCF7 cells assessed as accumulation at G0 phase at 10 uM after 24 hrs by FACS analysis; assay type: functional
Outline: (§3)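 MCF-7 breast carcinoma cells were exposed to 10 µM test compound for 24 h, with DMSO as the vehicle control. Cell-cycle distribution was read by FACS as the percentage of cells in G0, G1, S and G2/M.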

MCF7 [5] = test: Cell cycle arrest in human MCF7 cells assessed as accumulation at G1 phase at 10 uM after 24 hrs by FACS analysis; assay type: functional; outline: as §3
MCF7 [6] = test: Cell cycle arrest in human MCF7 cells assessed as accumulation at S phase at 10 uM after 24 hrs by FACS analysis; assay type: functional; outline: as §3
MCF7 [7] = test: Cell cycle arrest in human MCF7 cells assessed as accumulation at G2/M phase at 10 uM after 24 hrs by FACS analysis; assay type: functional; outline: as §3
MCF7 [8] = test: Cell cycle arrest in human MCF7 cells assessed as accumulation at G0 phase at 30 uM after 24 hrs by FACS analysis; assay type: functional
Outline: (§4)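 MCF-7 cells were treated at 30 µM for 24 h alongside a DMSO control. Fractions in G0, G1, S and G2/M phases were measured by FACS, and values are means of three experiments.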

MCF7 [9] = test: Cell cycle arrest in human MCF7 cells assessed as accumulation at G1 phase at 30 uM after 24 hrs by FACS analysis; assay type: functional; outline: as §4
MCF7 [10] = test: Cell cycle arrest in human MCF7 cells assessed as accumulation at S phase at 30 uM after 24 hrs by FACS analysis; assay type: functional; outline: as §4
MCF7 [11] = test: Cell cycle arrest in human MCF7 cells assessed as accumulation at G2/M phase at 30 uM after 24 hrs by FACS analysis; assay type: functional; outline: as §4
MCF7 [12] = test: Induction of apoptosis in human MCF7 cells assessed as decrease in procaspase 7 level at 30 uM after 24 hrs by Western blot analysis; assay type: functional, cell-based
Outline: (§5)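 MCF-7 breast carcinoma cells were exposed to 30 µM compound for 24 h, with CA-4 as positive control. Cell lysates were then immunoblotted with antibodies to procaspase-7 and cleavage-specific PARP, using β-actin as loading control.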

MCF7 [13] = test: Induction of apoptosis in human MCF7 cells assessed as […] in PARP cleavage at 30 uM after 24 hrs by Western blot analysis; assay type: functional, cell-based; outline: as §5

GI50 (K562): 1.42 µM | GI50 (A549): 6.78 µM | GI50 (NCI-H226): 2.77 µM | GI50 (NCI-H23): 3.18 µM | GI50 (NCI-H322M): 4.58 µM | GI50 (NCI-H460): 3.9 µM | GI50 (NCI-H522): 2.36 µM | GI50 (COLO 205): 3.4 µM | GI50 (HCC 2998): 1.85 µM | GI50 (HCT-116): 1.46 µM | GI50 (HCT-15): 1.8 µM | GI50 (HT-29): 2.97 µM | GI50 (SW-620): 2 µM | GI50 (U-251): 2.23 µM | GI50 (786-0): 2.07 µM | GI50 (ACHN): 2.19 µM | GI50 (PC-3): 1.95 µM | GI50 (OVCAR-3): 1.56 µM | GI50 (OVCAR-4): 4.64 µM | GI50 (OVCAR-5): 2 µM | GI50 (OVCAR-8): 4.18 µM | GI50 (SK-OV-3): 3.19 µM | GI50 (MCF7 [2]): 2.3 µM | GI50 (MDA-MB-231): 3.87 µM | GI50 (BT-549): 2.52 µM | GI50 (T47D): 3.09 µM | GI50 (MDA-MB-435): 2.25 µM | GI50 (SK-MEL-2): 3.66 µM | GI50 (SK-MEL-28): 2.06 µM | GI50 (SK-MEL-5): 1.8 µM
Structure (SMILES): COc1cc(/C=C/C(=O)c2cccc(-n3cc(-c4ccc(Cl)cc4)[nH]c3=O)c2)ccc1O
GI50 [1]: 1.33 µM | GI50 (EKVX): 9.61 µM | GI50 (HOP-62): 2.84 µM | GI50 (HOP-92): 1.26 µM | GI50 (KM12): 1.48 µM | GI50 (SF-268): 2.5 µM | GI50 (SF-295): 10.5 µM | GI50 (SF-539): 1.78 µM | GI50 (SNB-19): 3.17 µM | GI50 (SNB-75): 2.75 µM | GI50 (A498): 2.82 µM | GI50 (CAKI-1): 2.64 µM | GI50 (RXF 393): 6.4 µM | GI50 (SN12C): 2.87 µM | GI50 (TK-10): 4.67 µM | GI50 (UO-31): 1.67 µM | GI50 (NCI/ADR-RES): 2.28 µM | GI50 [3]: 4.67 µM | GI50 (LOX IMVI): 1.63 µM | GI50 (Malme-3M): 3.06 µM | GI50 (M14): 2.86 µM | GI50 (UACC-257): 8.69 µM | GI50 (UACC-62): 2.74 µM | Activity (MCF7 [4]): 3.56% | Activity (MCF7 [5]): 46.69% | Activity (MCF7 [6]): 18.1% | Activity (MCF7 [7]): 31.65% | Activity (MCF7 [8]): 32.89% | Activity (MCF7 [9]): 50.61% | Activity (MCF7 [10]): 6.17% | Activity (MCF7 [11]): 10.35% | Activity (MCF7 [12]): Active | Activity (MCF7 [13]): Active
